Measurements published in ChEMBL document CHEMBL1649503, “Alkoxyalkyl esters of 9-(s)-(3-hydroxy-2-phosphonomethoxypropyl) adenine are potent and selective inhibitors of hepatitis B virus (HBV) replication in vitro and in HBV transgenic mice in vivo” (Antimicrob Agents Chemother, 2009).

Legend:
[1] = Cmax in Swiss-Webster mouse plasma assessed per gram of tissue at 10 mg/kg, ip after 24 hrs; format: ADME, organism-based; parameters: dose 10 mg/kg, route intraperitoneal
In short: (§1)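 Female Swiss-Webster mice (about 25 g) each got a single 10 mg/kg dose of the 14C-labeled (8-14C) ester (50 mCi/mmol) in 0.7% saline, by oral gavage or ip injection. Blood was taken at 1, 3, 6, 12 and 24 h, and liver, spleen, kidney, lung, heart and brain were excised, washed and weighed. Radioactivity was measured by scintillation counting as µM plasma equivalents or nmol/g tissue, mean of three per time point.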

[2] = test system: Heart; assay: Cmax in Swiss-Webster mouse heart assessed per gram of tissue at 10 mg/kg, ip after 24 hrs; format: ADME, organism-based; parameters: dose 10 mg/kg, route intraperitoneal; settings: in vivo; in short: as §1
[3] = test system: Hepatitis B virus; assay: Antiviral activity against HBV harboring RNA polymerase M204I mutant gene infected in human HuH7 cells assessed as decrease in viral transient transfection after 5 days; settings: Huh-7, 5 days
[4] = test system: Mus musculus; assay: Toxicity in transgenic mouse at 30 to 100 mg/kg, po assessed as morbidity after 7 days; format: organism-based; parameters: dose 30-100 mg/kg, route oral; settings: in vivo, 168 h
[5] = Tmax in Swiss-Webster mouse spleen at 10 mg/kg, po after 24 hrs; format: ADME, organism-based; parameters: dose 10 mg/kg, route oral
In short: (§2)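 Female Swiss-Webster mice (about 25 g) got one 10 mg/kg dose of the 8-14C-labeled ester (50 mCi/mmol) in 0.7% saline, by oral gavage or intraperitoneal injection. Blood was taken at 1, 3, 6, 12 and 24 h. Liver, spleen, kidney, lung, heart and brain were excised, washed and weighed. Drug plus metabolites were measured by liquid scintillation as µM plasma equivalents or nmol/g tissue. Each time point is the mean of three replicates.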

[6] = test system: HepG2; assay: Drug metabolism in human HepG2 cells assessed as HPMPApp uptake at 10 uM after 48 hrs; format: ADME, cell-based; settings: hepg2, 48 h
[7] = test system: HepG2; assay: Drug metabolism in human HepG2 cells assessed as HPMPAp uptake at 10 uM after 24 hrs; format: ADME, cell-based; settings: hepg2, 24 h
In short: (§3)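 Nearly confluent HepG2 flasks got 14C-labeled drug (final 10 µM, 50 mCi/mmol) for 24 h. Cells were washed with cold PBS, lysed in water by two freeze-thaw cycles and sonication, then extracted with cold TCA (8% final) and centrifuged at 4°C. Supernatant was counted and analyzed by SAX ion-exchange HPLC, with metabolites assigned by retention versus reference standards.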

[8] = test system: Hepatitis B virus; assay: Antiviral activity against HBV harboring RNA polymerase L180M mutant gene infected in human HuH7 cells assessed as decrease in viral transient transfection after 5 days; settings: Huh-7, 5 days
[9] = test system: Lung; assay: AUC in Swiss-Webster mouse lung assessed per gram of tissue at 10 mg/kg, ip after 24 hrs; format: ADME, organism-based; parameters: time < 24 hr, dose 10 mg/kg, route intraperitoneal; settings: in vivo; in short: as §1
[10] = test system: HepG2; assay: Drug metabolism in human HepG2 cells assessed as HPMPA uptake at 10 uM after 24 hrs; format: ADME, cell-based; settings: hepg2, 24 h; in short: as §3
[11] = Selectivity index, ratio of CC50 for human HepG2(2.2.15) cells to EC50 for HBV infected in human HepG2(2.2.15) cells
In short: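 Ratio from two 2.2.15 readouts after nine daily doses in RPMI/2% FBS. Extracellular HBV DNA was measured by quantitative blot hybridization and cytotoxicity by neutral red uptake (three cultures per concentration), both 24 h after the final dose.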

[12] = Tmax in Swiss-Webster mouse spleen at 10 mg/kg, ip after 24 hrs; format: ADME, organism-based; parameters: dose 10 mg/kg, route intraperitoneal; in short: as §2
[13] = Tmax in Swiss-Webster mouse brain at 10 mg/kg, ip after 24 hrs; format: ADME, organism-based; parameters: dose 10 mg/kg, route intraperitoneal; in short: as §1
[14] = test system: Heart; assay: Cmax in Swiss-Webster mouse heart assessed per gram of tissue at 10 mg/kg, po after 24 hrs; format: ADME, organism-based; parameters: dose 10 mg/kg, route oral; settings: in vivo; in short: as §1
[15] = Tmax in Swiss-Webster mouse heart at 10 mg/kg, ip after 24 hrs; format: ADME, organism-based; parameters: dose 10 mg/kg, route intraperitoneal; in short: as §1
[16] = test system: Brain; assay: Cmax in Swiss-Webster mouse brain assessed per gram of tissue at 10 mg/kg, ip after 24 hrs; format: ADME, organism-based; parameters: dose 10 mg/kg, route intraperitoneal; settings: in vivo; in short: as §1
[17] = test system: Hepatitis B virus; assay: Antiviral activity against HBV infected in human HepG2(2.2.15) cells assessed as decrease in extracellular viral DNA level after 24 hrs by blot hybridization assay; format: functional, organism-based; settings: HepG2 2.2.15, 24 h
In short: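 Confluent 2.2.15 cells in RPMI 1640 with 2% FBS got nine consecutive daily doses, with medium replaced daily with drug-containing medium. Six wells per concentration over two replicate plates. Cells were pelleted from the medium, which was kept at 4°C and not frozen. Extracellular HBV DNA was quantified by blot hybridization 24 h after the last dose.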

[18] = test system: Spleen; assay: AUC in Swiss-Webster mouse spleen assessed per gram of tissue at 10 mg/kg, po after 24 hrs; format: ADME, organism-based; parameters: time < 24 hr, dose 10 mg/kg, route oral; settings: in vivo; in short: as §1
[19] = test system: Heart; assay: AUC in Swiss-Webster mouse heart assessed per gram of tissue at 10 mg/kg, po after 24 hrs; format: ADME, organism-based; parameters: time < 24 hr, dose 10 mg/kg, route oral; settings: in vivo; in short: as §1
[20] = test system: Hepatitis B virus; assay: Antiviral activity against wild type HBV infected in human HuH7 cells assessed as decrease in viral transient transfection after 5 days; settings: Huh-7, 5 days
[21] = test system: Spleen; assay: AUC in Swiss-Webster mouse spleen assessed per gram of tissue at 10 mg/kg, ip after 24 hrs; format: ADME, organism-based; parameters: time < 24 hr, dose 10 mg/kg, route intraperitoneal; settings: in vivo; in short: as §1
[22] = test system: Kidney; assay: Cmax in Swiss-Webster mouse kidney assessed per gram of tissue at 10 mg/kg, ip after 24 hrs; format: ADME, organism-based; parameters: dose 10 mg/kg, route intraperitoneal; settings: in vivo; in short: as §1
[23] = test system: Brain; assay: Cmax in Swiss-Webster mouse brain assessed per gram of tissue at 10 mg/kg, po after 24 hrs; format: ADME, organism-based; parameters: dose 10 mg/kg, route oral; settings: in vivo; in short: as §1
[24] = Tmax in Swiss-Webster mouse kidney at 10 mg/kg, po after 24 hrs; format: ADME, organism-based; parameters: dose 10 mg/kg, route oral; in short: as §1
[25] = test system: HepG2; assay: Drug metabolism in human HepG2 cells assessed as HPMPA uptake at 10 uM after 48 hrs; format: ADME, cell-based; settings: hepg2, 48 h
[26] = test system: Hepatitis B virus; assay: Antiviral activity against HBV harboring RNA polymerase N236T mutant gene infected in human HuH7 cells assessed as decrease in viral transient transfection […]; format: functional, organism-based; settings: Huh-7
In short: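 Lamivudine- and adefovir-resistant HBV mutants introduced into Huh7 cells by transient transfection. Compounds were tested in a 5-day assay.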

[27] = Tmax in Swiss-Webster mouse lung at 10 mg/kg, po after 24 hrs; format: ADME, organism-based; parameters: dose 10 mg/kg, route oral; in short: as §2
[28] = Tmax in Swiss-Webster mouse plasma at 10 mg/kg, po after 24 hrs; format: ADME, organism-based; parameters: dose 10 mg/kg, route oral; in short: as §2
[29] = test system: Liver; assay: Cmax in Swiss-Webster mouse liver assessed per gram of tissue at 10 mg/kg, po after 24 hrs; format: ADME, organism-based; parameters: dose 10 mg/kg, route oral; settings: in vivo; in short: as §1

Question: For `CCCCCCCCCCCCCCCCOCCCOP(=O)(O)CO[C@H](CO)Cn1cnc2c(N)ncnc21`, which Cmax [1] is on record?
Answer: The Cmax was 2230 nM.

Question: What about the Cmax [2] of the same compound?
Answer: Its Cmax is 0.57 nmol/g.

Question: What about the EC50 [3] of the same compound?
Answer: The EC50 was 1200 nM.

Question: And the EC90 [3]?
Answer: Its EC90 is 4000 nM.

Question: And the Activity [4]?
Answer: The Activity was “Toxic”.

Question: And the Tmax [5]?
Answer: Its Tmax is 3 h.

Question: And the Drug uptake [6]?
Answer: The Drug uptake was 444 pmol.

Question: And the Drug uptake [7]?
Answer: Its Drug uptake is 255 pmol.

Question: What about the EC50 [8] of the same compound?
Answer: Its EC50 is 1000 nM.

Question: And the EC90 [8]?
Answer: The EC90 was 3500 nM.

Question: And the AUC [9]?
Answer: The AUC was 21.5 nmol·h/g.

Question: What about the Drug uptake [10] of the same compound?
Answer: The Drug uptake was 1007 pmol.

Question: And the “Selectivity Index” value [11]?
Answer: The value was greater than 483.

Question: What about the Tmax [12] of the same compound?
Answer: Its Tmax is 1 h.

Question: And the Tmax [13]?
Answer: Its Tmax is 1 h.

Question: What about the Cmax [14] of the same compound?
Answer: Its Cmax is 0.2 nmol/g.

Question: And the Tmax [15]?
Answer: Its Tmax is 1 h.

Question: What about the Cmax [16] of the same compound?
Answer: The Cmax was 0.16 nmol/g.

Question: And the EC50 [17]?
Answer: The EC50 was 188 nM.

Question: What about the EC90 [17] of the same compound?
Answer: The EC90 was 616 nM.

Question: What about the AUC [18] of the same compound?
Answer: Its AUC is 3.9 nmol·h/g.

Question: What about the AUC [19] of the same compound?
Answer: Its AUC is 2.69 nmol·h/g.

Question: What about the EC50 [20] of the same compound?
Answer: Its EC50 is 800 nM.

Question: What about the EC90 [20] of the same compound?
Answer: Its EC90 is 3000 nM.

Question: And the AUC [21]?
Answer: Its AUC is 16.3 nmol·h/g.

Question: What about the Cmax [22] of the same compound?
Answer: Its Cmax is 22.9 nmol/g.

Question: What about the Cmax [23] of the same compound?
Answer: Its Cmax is 0.07 nmol/g.

Question: What about the Tmax [24] of the same compound?
Answer: The Tmax was 3 h.

Question: And the Drug uptake [25]?
Answer: The Drug uptake was 393 pmol.

Question: What about the EC50 [26] of the same compound?
Answer: Its EC50 is greater than 100000 nM.

Question: And the EC90 [26]?
Answer: The EC90 was greater than 100000 nM.

Question: And the Tmax [27]?
Answer: Its Tmax is 3 h.

Question: And the Tmax [28]?
Answer: Its Tmax is 1 h.

Question: And the Cmax [29]?
Answer: The Cmax was 21.1 nmol/g.
